Measurements: ChEMBL document CHEMBL1149077, “Synthesis and evaluation of a novel series of pseudo-cinnamic derivatives as antituberculosis agents” (2009)
Values after ≈ are worked out from the molar mass of the structure shown.

system: Mycobacterium tuberculosis; experiment: Antitubercular activity against Mycobacterium tuberculosis H37Rv after 6 days by MTT reduction assay; format: functional; details: 144 h
Outline: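 Strain H37Rv tested in 7H9 broth across serial twofold compound dilutions, bacilli added to each well. Incubated 6 days, then MTT (1 mg/mL) added for one further day. Formazan solubilized and absorbance read at 570 nm. MIC taken as lowest concentration inhibiting growth, with untreated bacilli serving as growth control.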

Compound | MIC [µg/mL]
COc1ccc(/C=C/C(=O)Nc2ccccn2)cc1OC | 125 (≈ 440 µM)
COc1cc(/C=C/C(=O)SCCNC(C)=O)cc(OC)c1O | 125 (≈ 384 µM)
COc1cc(/C=C/C(=O)SCCNC(C)=O)ccc1O | 125 (≈ 423 µM)
COc1ccc(/C=C/C(=O)SCCNC(C)=O)cc1 | 63 (≈ 226 µM)
COc1cc(/C=C/C(=O)NCCc2c[nH]c3ccccc23)ccc1O | 8 (≈ 23.8 µM)
CC(=O)NCCSC(=O)/C=C/c1ccc(O)cc1 | 63 (≈ 237 µM)
CC(=O)NCCNC(=O)/C=C/c1ccc(OCC=C(C)C)cc1 | 63 (≈ 199 µM)
COc1ccc(/C=C/C(=O)Nc2ccccn2)cc1 | 63 (≈ 248 µM)
O=C(/C=C/c1ccc(O)cc1)Sc1ccccc1 | 8 (≈ 31.2 µM)
CC(C)=CCOc1ccc(/C=C/C(=O)Nc2ccccn2)cc1 | 16 (≈ 51.9 µM)
CC(C)=CCC/C(C)=C/COc1ccc(/C=C/C(=O)Nc2ccccn2)cc1 | 1 (≈ 2.66 µM)
CC(=O)NCCSC(=O)/C=C/c1ccc(OC/C=C(\C)CCC=C(C)C)cc1 | 0.6 (≈ 1.49 µM)
CC(=O)NCCNC(=O)/C=C/c1ccc(OC/C=C(\C)CCC=C(C)C)cc1 | 0.1 (≈ 0.26 µM)
COc1ccc(/C=C/C(=O)NCCNC(C)=O)cc1 | > 500
CC(C)=CCOc1ccc(/C=C/C(=O)NCCc2c[nH]c3ccccc23)cc1 | 63 (≈ 168 µM)
CC(C)=CCC/C(C)=C/COc1ccc(/C=C/C(=O)NCCc2c[nH]c3ccccc23)cc1 | 32 (≈ 72.3 µM)
COc1cc(/C=C/C(=O)Sc2ccccc2)ccc1O | 8 (≈ 27.9 µM)
CC(=O)NCCSC(=O)/C=C/c1ccc(OCC=C(C)C)cc1 | 32 (≈ 96 µM)
COc1ccc(/C=C/C(=O)NCCc2c[nH]c3ccccc23)cc1 | 500 (≈ 1560 µM)
CC(=O)NCCSC(=O)/C=C/c1ccc(OC/C=C(/C)CC/C=C(/C)CCC=C(C)C)cc1 | 0.6 (≈ 1.28 µM)
